Screens: PubChem BioAssay, The Scripps Research Institute Molecular Screening Center
The list is not random: actives were taken first. Their share in the collection is about 2.6%.
SIAE inh – blocks human sialic acid acetylesterase; inhibition, % at 9.66 µM; AID 1053197; SIAE FP-Rh probe binding, fluorescence polarization; 370,000 compounds, 0.69% hits; Q9HAT2;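 active means inhibition above a cutoff: mean of compounds within the control limits plus 3 SD of those, cut at about 17% in these data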;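 further: 0% = plate median of compound wells and 100% = probe without SIAE protein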
Target sequence (Q9HAT2 whole entry, looked up): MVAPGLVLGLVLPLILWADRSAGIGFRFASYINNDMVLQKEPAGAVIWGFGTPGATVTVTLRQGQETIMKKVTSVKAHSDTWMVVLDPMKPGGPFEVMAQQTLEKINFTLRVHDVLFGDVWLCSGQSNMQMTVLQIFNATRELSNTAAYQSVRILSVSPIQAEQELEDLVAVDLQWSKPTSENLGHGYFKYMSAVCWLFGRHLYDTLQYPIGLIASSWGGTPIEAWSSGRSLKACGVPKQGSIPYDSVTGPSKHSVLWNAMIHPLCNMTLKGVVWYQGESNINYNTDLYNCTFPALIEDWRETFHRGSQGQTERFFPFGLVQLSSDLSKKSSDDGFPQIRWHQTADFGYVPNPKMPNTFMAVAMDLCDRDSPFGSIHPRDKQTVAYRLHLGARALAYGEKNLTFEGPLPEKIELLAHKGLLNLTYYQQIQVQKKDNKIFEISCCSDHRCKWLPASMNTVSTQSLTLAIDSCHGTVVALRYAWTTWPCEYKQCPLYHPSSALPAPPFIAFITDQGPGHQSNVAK
HTRA1 inh – HTRA1 (human) protease inhibition | Q92743 | recombinant HTRA1, FP-rhodamine activity-based probe, fluorescence polarization | inhibition, % at 5.96 µM | 340,000 compounds, 0.5% hits | AID 504803; in the data active means inhibition above about 36%;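 further: 0% = enzyme with DMSO and 100% = wells lacking enzyme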
ABHD4 inh – inhibitors of mouse ABHD4 | Q8VD66 | purified mABHD4, FP-Rh probe fluorescence polarization | inhibition, % at 8.92 µM | 370,000 compounds, 0.54% hits | AID 720543;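 active means inhibition exceeding the mean over every tested compound plus 3 SD, cut at about 30% in these data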;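 further: 0% = plate median of compound wells and 100% = S159A mutant with DMSO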
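Test system: mABHD4 protein; Read-out basis: % inhibition; Incubation: 45 min + 60 min at 25 °C; Repeats: single replicate; Technique: fluorescence polarization with parallel and perpendicular emission, 525/598 nm; Compound: 8.92 µM, single dose; Benchmarks: full inhibition S159A mutant plus DMSO, zero as sample-well median.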
PRMT1 inh – PRMT1 (human) inhibition, primary screen; Q99873; AID 652257; inhibition, % at 2.79 µM; 370,000 compounds, 1.3% hits; recombinant PRMT1, activity-based probe fluorescence polarization;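 active means inhibition above about 21% made by adding two undisclosed values, limit read from the data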
TCR-CD3 inh – human TCR-CD3 binding inhibition; TAMRA-labeled TCR probe fluorescence, biochemical; inhibition, % at 9.4 µM; 360,000 compounds, 0.37% hits; AID 651800;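 further: recombinant mutant TCR 2C K166C tagged with TAMRA read by polarization; 0% = receptor in buffer alone and 100% = receptor with positive control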
BSA probe FL – BSA probe counter-screen for TCR-CD3 inhibitors | 1,200 compounds, 10% hits | shares compounds with TCR-CD3 inh | inhibition, % at 9.4 µM | AID 652035 | TAMRA-labeled BSA probe fluorescence counterscreen; in the data active means inhibition above about 23%;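 further: 0% = buffer low control and 100% = reference high control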
TCR-CD3 conf – confirmation of human TCR-CD3 interaction inhibitors | shares compounds with TCR-CD3 inh | TAMRA-labeled TCR probe fluorescence binding assay | inhibition, % at 9.4 µM | 1,200 compounds, 48% hits
The depositor's hits bear a star; / = no result given. Unless noted, no stated cut-off is given here; in the data, active means inhibition above about 19%; inactive means the rest.

SMILES	SIAE inh	HTRA1 inh	ABHD4 inh	PRMT1 inh	TCR-CD3 inh	BSA probe FL	TCR-CD3 conf
CCn1c(C)nc2cc(C(=O)NNC(=S)NC(=O)c3ccccc3)ccc21	2	3	4	-6	34*	-6	28*
O=C(O)c1cccnc1SC1CC(=O)N(c2ccccc2)C1=O (stereo unspecified)	2	-1	4	0	5	/	/
CCN1CCN(Cc2ccc(NC(=O)c3ccc(C)c(NC(=O)c4cc(-c5ccc(Br)cc5)n[nH]4)c3)cc2C(F)(F)F)CC1	-57	-100	-35	-1	26*	8	8
COc1ccc(C(=O)NNC(=O)c2cc3ccccc3cc2O)cc1	4	7	13	3	32*	-11	24*
C[C@@H]1CN([C@H](C)CO)C(=O)c2ccccc2-c2ccccc2CO[C@@H]1CN(C)C(=O)Nc1ccccc1	1	/	2	4	7	/	/
O=C(/C=C/c1ccc(Cl)cc1)N1CCN(c2ccc(Cl)cc2[N+](=O)[O-])CC1	-1	-7	1	1	6	/	/
OC[C@@H](O)C(O)[C@@H](O)CO (stereo partly specified)	-2	/	7	21	47*	1	0
Cc1cc(S(=O)(=O)N2CCCC(C)C2)ccc1-n1cnnn1 (stereo unspecified)	-9	7	1	-2	-3	/	/
COc1ccc(OC)c(N2C(=NC(=O)C3CCCCC3)SC3CS(=O)(=O)CC32)c1 (stereo unspecified)	2	7	0	4	41*	-1	4
COc1ccc(CNC(=O)c2c(N)[nH]c(C(=O)c3ccccc3)c2-c2ccc3ccccc3c2)cc1OC	8	/	8	-2	-1	/	/
CCN(CC)S(=O)(=O)c1cccc(NC(=O)Nc2cccc(C(F)(F)F)c2)c1	-215	-125	-132	-2	24*	15	26*
O=C(NNC(=O)c1cc(Cl)ccc1O)c1ccc(NS(=O)(=O)c2cccs2)cc1	12	27	1	12	24*	-17	17
CN(CC(=O)Nc1ccc(F)cc1)C(=O)COC(=O)c1ccc(=O)n(Cc2ccccc2)n1	3	-1	27	136*	87*	2	3
CCC(=O)NNC(=O)c1c(O)c2ccccc2[nH]c1=O	-1	-4	3	-2	33*	-4	24*
O=C(N/N=C/c1cn(-c2ccccc2)nc1-c1cc2ccccc2o1)c1c[nH]c2ccccc12	-82	-94	-61	1	25*	11	16
COc1ccc(C2C=CC(=O)CC2)c(OC)c1 (stereo unspecified)	2	/	10	2	3	/	/
Cc1cnc(C=NNC(N)=S)c2cccc(N)c12	10	28	23	9	29*	-4	16
C=CCn1c(O)c(N=NC(=O)CNC(=O)/C=C/c2ccco2)c2ccccc21	3	4	0	2	23*	-5	20*
Cc1ccc(S(=O)(=O)N2CCCCC2)cc1NC(=O)C1COc2ccccc2O1 (stereo unspecified)	12	-15	0	0	-11	/	/
COc1cc(OC)c2c(c1O)OC(c1ccccc1)CC2=O (stereo unspecified)	4	25	7	-6	39*	-6	19*
CCOC(=O)c1c(C)[nH]c(C(=O)C(C)OC(=O)c2ccc(NC(=O)CC#N)cc2)c1C (stereo unspecified)	-54	-60	-18	-3	52*	5	6
CCN(CC)C(=O)C1CCN(CC2CC=CCC2)CC1 (stereo unspecified)	0	1	10	-2	-6	/	/
CCCS(=O)(=O)NC(=O)C1(C)CCN(C(=O)c2ccco2)C1 (stereo unspecified)	-5	/	1	1	1	/	/
Cc1cccc(OCC(=O)NCC(=O)N/N=C/c2cc(Br)cc(Br)c2O)c1	5	18	-6	4	51*	-18	41*
CN1C(=O)c2cccc(NCCCN3C(=O)c4ccccc4C3=O)c2C1=O	1	-6	-2	-4	-7	/	/
SMILES	SIAE inh	HTRA1 inh	ABHD4 inh	PRMT1 inh	TCR-CD3 inh	BSA probe FL	TCR-CD3 conf
CCN(CC)C(C)C(=O)Nc1c2c(cc3c1CCC3)CCC2 (stereo unspecified)	5	8	-3	4	-2	/	/
COCCC(=O)N1CCC(Oc2ccc(C(=O)NCCc3ccccn3)cc2)CC1	2	3	1	1	11	/	/
O=C(COc1ncnc2sccc12)Nc1cccc(S(=O)(=O)N2CCOCC2)c1	-19	-6	-15	-1	6	/	/
Cc1ccc(C(=O)OCC(=O)NNC(=O)c2ccccc2)c(O)c1	5	1	-3	-5	6	/	/
O=C(/C=C/c1cccs1)c1ccc(NC(=O)c2cccc(Br)c2)cc1	-13	-54	-36	-4	42*	3	12
O=C(Nc1ccc2ccccc2c1)c1cn(-c2ccccc2)nc1-c1cccs1	-108	-93	-87	-4	89*	18	38*
O=C(NCc1ccco1)C1C(=O)Nc2ccccc2C(=O)N1C1CCCCC1 (stereo unspecified)	-1	/	7	9	5	/	/
COCc1ccc(O)c2ncccc12	-3	9	5	2	0	/	/
Cc1oc2cc(O)ccc2c(=O)c1-c1nncn1-c1ccccc1	4	3	25	52*	25*	27*	23*
COC(=O)[C@]12C[C@H](CC(=O)N3CCCC3)C(=O)N(CCC3=CCCCC3)C1=C[C@H](COCc1ccccc1)O[C@@H]2C	-3	/	0	0	-2	/	/
C/C(=N\NC(=S)NCC(C)(C)C)c1cc(F)cc(F)c1O	3	35	8	4	27*	-11	1
COc1cccc(C(O)c2ncc(-c3ccc(Cl)cc3)[nH]2)c1 (stereo unspecified)	0	/	-16	3	-3	/	/
O=C1c2cccc3cccc(c23)C(=O)N1/N=C/c1ccc(O)cc1O	7	1	1	-1	4	/	/
CN(C)C(C(=O)Nc1cc(Cl)cc(Cl)c1)c1ccccc1 (stereo unspecified)	1	-15	-10	-1	135*	3	0
Cc1cccc(-c2cccc3c4c([nH]c23)[C@@H]2C[C@H](N(C)C(=S)NCCc3ccccc3)[C@H]([C@H](C)O)CN2CC4)c1	-9	/	-3	3	/	/	/
CCN(CC(=O)Nc1ccc2c(c1)OCCO2)C(=O)c1cccc(OCC(C)C)c1	-8	-3	-2	-2	3	/	/
CC(=O)c1ccc(NC(=O)COC(=O)c2c3c(nc4ccccc24)/C(=C\c2cccs2)CCC3)cc1	-104	-87	-42	0	65*	22	40*
O=C(O)CC/C(=C\c1ccccc1[N+](=O)[O-])c1nc2ccccc2s1	-10	4	-1	2	4	/	/
C/C(=N\NC(=O)c1ccccc1O)C1CC1	0	13	4	3	25*	41*	23*
C#CCOCCOCCOCCNc1nc(N2CCOCC2)nc(N2CCN(C(=O)[C@H](Cc3ccc(O)cc3)n3cc([C@@H](N)C(C)CC)nn3)CC2)n1 (stereo partly specified)	2	-1	6	0	20*	-5	2
COc1ccc(Cl)cc1-c1nc(SCC(=O)N(C)C2CCS(=O)(=O)C2)n[nH]1 (stereo unspecified)	-5	-1	-9	5	-7	/	/
